Measured values reported in ChEMBL document CHEMBL2086373, “Identification and In-Vitro ADME Assessment of a Series of Novel Anti-Malarial Agents Suitable for Hit-to-Lead Chemistry” (ACS Med Chem Lett, 2012).
Converted amounts (≈) assume the structure as drawn. The source made the active and inactive calls. No cut-off for these calls is given here.

Tests used:
Plasmodium falciparum = assay: Antiplasmodium activity against chloroquine-sensitive Plasmodium falciparum NF54 assessed as inhibition of [3H[hypoxanthine incorporation; type: functional, organism-based
Summary of the method: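 Run at Swiss TPH on P. falciparum NF54 (3D7 is a clone of it). Read-out is 3H-hypoxanthine incorporation. IC50 is the mean of ≥2 experiments.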

[1] = […]-phosphate buffered saline partition coefficient, log D after 5 hrs by LC-UV analysis at pH 7.4; type: physicochemical; settings: octan-1-ol/phosphate buffered saline
Summary of the method: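 Log D from partition between octan-1-ol and phosphate-buffered PBS at pH 7.4.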

Plasmodium berghei [2] = assay: Antimalarial activity against GFP-transfected Plasmodium berghei ANKA infected in mouse assessed as reduction in parasitemia at 50 mg/kg, sc administered QD for 4 days relative to vehicle-treated control; type: functional; design: scale not given: the % may be the effect or the level left; settings: route subcutaneous
Summary of the method: (§1)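 Peters 4-day test: 50 mg/kg given sc once daily for 4 days. Parasitemia reduction and survival days are compared against infected, untreated control animals.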

[3] = Efflux ratio of apparent permeability across human Caco2 cells at 10 uM after 60 mins; type: ADME, cell-based; settings: Caco-2
Summary of the method: (§2)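 Apical and basal chambers in HBSS, pH 7.4. Compound at 10 μM added to the donor side at time zero. Donor and acceptor chambers both sampled after 60 min at 37 °C. A>B permeability reported in 10^-6 cm/s, plus efflux ratio.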

[4] = Kinetic solubility of the compound in phosphate buffered saline after 2 hrs at pH 7.4; type: physicochemical; settings: read-out: Kinetic_solubility
Summary of the method: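 Kinetic solubility measured in PBS, pH 7.4.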

[5] = Apparent permeability of the compound from apical to basal side of human Caco2 cells at 10 uM after 60 mins; type: ADME, cell-based; settings: Caco-2; summary of the method: as §2
[6] = Metabolic stability in human hepatic microsomes assessed as % turnover at 1 uM after 40 mins by LC/MS/MS analysis; settings: liver microsomes
Plasmodium berghei [7] = assay: Antimalarial activity against GFP-transfected Plasmodium berghei ANKA infected in mouse assessed as change in host survival time at 50 mg/kg, sc administered QD for 4 days relative to untreated control; type: functional, organism-based; design: dose 50 mg/kg; summary of the method: as §1

SMILES	IC50 (Plasmodium falciparum) [nM]	other results
Cc1nnc(N2CCOCC2)c2nn(-c3ccccc3)c(C)c12	> 100000	
Cc1sc2ncnc(Sc3nnc(C(F)(F)F)n3C)c2c1C	5170	
Cc1sc2ncnc(Sc3nnc4ccccn34)c2c1C	460	
CCc1nnc(Sc2ncnc3sccc23)[nH]1	1160	
COc1nc(NC(=N)N)nc2ccc(C)cc12	740	
c1ccc(-c2csc3ncnc(Sc4nnc5ccccn45)c23)cc1	2670	
Cc1ccc(-n2c(Sc3ncnc4sccc34)nnc2N2CCCC2)cc1	150	
COc1cccc(-n2nc3c(C)nnc(C)c3c2C)c1	> 100000	
Cc1ccc(-n2nc3c(C)nnc(C)c3c2C)cc1	> 100000	
CCCCN1CN=C(Nc2nc(C)c3ccccc3n2)NC1	1580	
CC(=O)/N=C(/NC(C)=O)Nc1nc(C)c2cc(C)ccc2n1	3740	
CCOc1ccc(-n2nc3c(Cl)nnc(C)c3c2C)cc1	340	
CCOc1nnc(C)c2c(C)n(-c3cccc(OC)c3)nc12	16000	
Cc1nc(NC2=NCCC(=O)N2)nc2ccccc12	> 100000	
Cn1c(Sc2ncnc3sccc23)nnc1C1CC1	1480	
Cc1nnc(C)c2c(C)n(-c3ccc4c(c3)OCO4)nc12	> 100000	

More lines, main results first:

IC50 (Plasmodium falciparum) [nM]	SMILES	other results
280	Cc1nnc(Cl)c2nn(-c3cccc(Cl)c3)c(C)c12	
> 100000	O=C(Cc1ccccc1)Nc1cccc2[nH]c(C(F)(F)F)nc12	
> 100000	Cc1ccc(S(=O)(=O)Nc2cccc3[nH]c(C(F)(F)F)nc23)cc1	
9900	COc1ccc(CNc2cccc3[nH]c(C)nc23)cc1	
3930	COc1ccc(CNc2cccc3[nH]c(C(F)(F)F)nc23)cc1	
10800	O=C(Nc1cccc2[nH]c(C(F)(F)F)nc12)c1ccc(Cl)cc1	
150	c1ccn2c(Sc3ncnc4sccc34)nnc2c1	logD at 5 h [1]: > 3.8; Activity (Plasmodium berghei [2]): 34%; efflux ratio at 1 h, 10 µM [3]: 0.28; solubility kinetic at 2 h [4]: 20 µM (≈ 5.71 µg/mL); Papp A→B at 1 h, 10 µM [5]: 50 ×10⁻⁶ cm/s; % turnover at 40 min, 1 µM [6]: 50%; Activity (Plasmodium berghei [7]): inactive
310	Cc1ccc(-n2nc3c(Cl)nnc(C)c3c2C)cc1	
490	Fc1ccc(CNc2cccc3[nH]c(C(F)(F)F)nc23)cc1	logD at 5 h [1]: 2; efflux ratio at 1 h, 10 µM [3]: 0.43; solubility kinetic at 2 h [4]: < 5 µM; Papp A→B at 1 h, 10 µM [5]: 1.5 ×10⁻⁶ cm/s; % turnover at 40 min, 1 µM [6]: 19%
430	Cc1nnc(Cl)c2nn(-c3ccccc3)c(C)c12	
420	Cc1nnc(Cl)c2nn(-c3ccc(Cl)cc3)c(C)c12	
